We go through two compounds from ChEMBL document CHEMBL1156083, “N,N-Diethyl-4-[(3-hydroxyphenyl)(piperidin-4-yl)amino] benzamide derivatives: the development of diaryl amino piperidines as potent delta opioid receptor agonists with in vivo anti-nociceptive activity in rodent models” (Bioorg Med Chem Lett, 2009).

As usually defined, the bioavailability is the share of a dose that reaches the circulation, judged against a reference dose that is usually intravenous. Lower therefore signals little systemic uptake. The half-life is the time in which the quantity being followed falls by half. A high value points to slow loss. As usually defined, the ED50 is the dose at which the effect has come halfway, by size or by number of responders. Lower therefore signals greater potency.

In data set [1] the test system is Rattus norvegicus. Briefly: Toxicity in Sprague-Dawley rat assessed convulsant activity at 3 to 30 umol/kg, iv after 30 mins. It counts as organism-based. Particulars: in vivo, 0.5 h. In outline: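 Sprague-Dawley rats were watched for convulsions during the carrageenan hyperalgesia experiment, at the intravenous doses used there (3 to 30) and 30 min after dosing.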

The test system of data set [2] is Rattus norvegicus. Put plainly: Antihyperalgesic activity against carrageenan-induced inflammatory hyperalgesia in Sprague-Dawley rat at 30 umol/kg, iv after 30 mins. It counts as functional. In outline:
(§1)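 Sprague-Dawley rats with carrageenan-induced inflammatory hyperalgesia received the compound intravenously across a dose range of 3 to 30. Antinociceptive reversal was measured 30 min after dosing.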

The subject of data set [3] is Mus musculus. Briefly: Toxicity in CD1 mouse assessed hyperactivity at above 30 umol/kg, iv after 20 mins. Type of data set: organism-based. To be noted: in vivo.
Data set [4] relates to Rattus norvegicus. Put plainly: Toxicity in Sprague-Dawley rat assessed hyperactivity at above 30 umol/kg, iv after 30 mins. Particulars: in vivo, 0.5 h. Type of data set: organism-based.
Data set [5] is described as follows: Bioavailability in rat. Type of data set: ADME, organism-based. To be noted: in vivo.
The nature of data set [6]: Half life in rat. It counts as ADME, organism-based. Particulars: in vivo.
Data set [7] deals with Mus musculus. Put plainly: Toxicity in CD1 mouse assessed convulsant activity at 4 to 25 umol/kg, iv after 20 mins. It counts as organism-based. To be noted: in vivo. The procedure, abridged:
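CD1 mice were watched for convulsions during the acetic acid writhing experiment, at the intravenous doses used there (4 to 25) and 20 min after dosing.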

Data set [8] concerns Rattus norvegicus. Briefly: Antihyperalgesic activity against carrageenan-induced inflammatory hyperalgesia in iv dosed Sprague-Dawley rat after 30 mins. It counts as functional. In outline:
as §1

Data set [9] deals with Mus musculus. Briefly: Antinociceptive activity against acetic acid-induced writhing response in iv dosed CD1 mouse after 20 mins. It counts as functional. The procedure, abridged:
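CD1 mice received the compound intravenously at doses of 4 to 25 before the acetic acid-induced abdominal constriction (writhing) test. Writhing inhibition was scored 20 min after dosing and ED₅₀ was taken from the dose-response. A separate arm was pretreated with the delta-selective antagonist naltrindole.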
Background: An intraperitoneal irritant provokes the stretching counted in writhing tests.

With `CCN(CC)C(=O)c1ccc(N(c2cccc(O)c2)C2CCN(CCc3ccccc3)CC2)cc1`, the Activity result is “Non-toxic” with Rattus norvegicus [1]; 60% in the data set with Rattus norvegicus [2]; “Non-toxic” in the data set on Mus musculus [3]; “Non-toxic” with Rattus norvegicus [4]; “Non-toxic” in the data set with Mus musculus [7]; “Dose-dependent effect” with Rattus norvegicus [8]. Besides, the bioavailability in data set [5] was 25%. Also, in data set [6], the half-life is 48 min. The compound also displayed a 50% effective dose (ED50) in the data set with Rattus norvegicus [8] (Rattus norvegicus, Sprague-Dawley, iv, 0.5 h) of 17.5 µmol/kg.
Consider `CN1CC[C@]23c4c5ccc(O)c4O[C@H]2[C@@H](O)C=C[C@H]3[C@H]1C5` [MORPHINE], for which the Activity in the data set on Mus musculus [9] came to 1.5 µmol/kg; with Rattus norvegicus [8] it was 3.1 µmol/kg.
